High-throughput results from PubChem.
A selection: hits, their analogues and other compounds. The true share with any hit is near 5%.
T cruzi inh = blocks replication of Trypanosoma cruzi. T. cruzi beta-gal in NIH3T3, luminescence, 90 h. 1.4% of 300,000 active. inhibition, % (concentration not given with the values);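 active = mean inhibition across valid replicates above about 55%, limit read from the data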;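 also: signal also drops with host cell toxicity which is not excluded here; 0% = plate median of DMSO wells and 100% = zero luminescence signal; higher percent means less beta-gal luminescence so fewer parasites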
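Material: NIH/3T3 host cells with β-galactosidase reporter T. cruzi; Input: 5,000 host fibroblasts per well; Medium: DMEM, 2% fetal bovine serum; Compound: 50 nL DMSO compound solution per well; Schedule: 3 h host attachment, then at least 90 h co-culture; Detection: luminescent β-galactosidase signal after 60 min lysis.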
XBP1 UPR activ = adaptive UPR (XBP1) activation; activation, % at 20 µM; 0.33% of 330,000 active; CHO-XBP1 luciferase reporter, IRE1-XBP1 UPR activation, luminescence; percent of tunicamycin response, DMSO as zero; AID 463104;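 active = versus positive control, 20 µM dose yields 30% or more activation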;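 also: 100% = tunicamycin at 10 µg/mL and 0% = DMSO only wells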
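Material: CHO cell line with stable XBP1 luciferase reporter; buffer or medium: F12 medium containing 10% fetal bovine serum; compound: single point, 20 µM final compound, 1% DMSO; incubation: 6 h treatment, 37 °C; measured by: glow luminescence from Steady-Glo reagent; evaluation: activation, % of tunicamycin; control set: tunicamycin high, DMSO low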
CSC inhib = blocks cancer stem cells; AID 2717; inhibition, % at 7.5 µM; 1.1% of 300,000 active; cancer stem cell-like cells viability, luminescence; in the data active = inhibition above about 75%; tested in HMLE shEcad cells
CHOP UPR activ = apoptotic UPR (CHOP) activation. CHO-CHOP luciferase reporter, luminescence; percent of tunicamycin response over DMSO baseline. activation, % at 10 µM. 0.34% of 330,000 active. AID 449763;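 active = at 10 µM dose, activation of 40% or more, normalized to positive control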;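 also: 100% = tunicamycin at 10 µg/mL and 0% = DMSO alone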
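Dosing – one dose, 10 µM in 0.5% DMSO · System – CHO-CHOP cells, stable luciferase reporter of PERK-eIF2a-CHOP signalling · Input – 500 cells/well · Control set – tunicamycin 10 µg/mL final as positive, DMSO-only wells as negative · Timing – 6 h compound treatment, 37 °C · Measure – % activation vs tunicamycin · Technique – luminescence read with Steady-Glo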
Mdm2-MdmX inh = inhibitors of human Mdm2/MdmX interaction; O15151+Q00987; SaOS-2 split-luciferase Mdm2/MdmX complementation, luminescence; inhibition, % at 8 µM; 3% of 330,000 active;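 active = inhibition of at least 50% at 8 µM in the primary screen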
Target sequence (O15151 whole entry, looked up): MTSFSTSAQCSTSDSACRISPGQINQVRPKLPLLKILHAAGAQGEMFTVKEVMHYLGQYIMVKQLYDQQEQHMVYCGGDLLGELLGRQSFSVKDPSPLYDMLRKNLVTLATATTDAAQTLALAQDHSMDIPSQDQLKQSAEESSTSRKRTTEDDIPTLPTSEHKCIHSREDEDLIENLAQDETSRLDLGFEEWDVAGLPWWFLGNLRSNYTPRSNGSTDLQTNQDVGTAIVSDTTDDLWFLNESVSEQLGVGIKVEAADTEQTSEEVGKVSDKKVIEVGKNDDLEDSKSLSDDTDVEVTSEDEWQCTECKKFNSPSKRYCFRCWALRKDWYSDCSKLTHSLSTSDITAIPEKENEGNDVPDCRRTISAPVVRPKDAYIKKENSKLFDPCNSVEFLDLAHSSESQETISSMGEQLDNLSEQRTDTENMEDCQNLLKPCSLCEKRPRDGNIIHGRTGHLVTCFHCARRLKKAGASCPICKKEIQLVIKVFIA
Target sequence (Q00987 whole entry, looked up): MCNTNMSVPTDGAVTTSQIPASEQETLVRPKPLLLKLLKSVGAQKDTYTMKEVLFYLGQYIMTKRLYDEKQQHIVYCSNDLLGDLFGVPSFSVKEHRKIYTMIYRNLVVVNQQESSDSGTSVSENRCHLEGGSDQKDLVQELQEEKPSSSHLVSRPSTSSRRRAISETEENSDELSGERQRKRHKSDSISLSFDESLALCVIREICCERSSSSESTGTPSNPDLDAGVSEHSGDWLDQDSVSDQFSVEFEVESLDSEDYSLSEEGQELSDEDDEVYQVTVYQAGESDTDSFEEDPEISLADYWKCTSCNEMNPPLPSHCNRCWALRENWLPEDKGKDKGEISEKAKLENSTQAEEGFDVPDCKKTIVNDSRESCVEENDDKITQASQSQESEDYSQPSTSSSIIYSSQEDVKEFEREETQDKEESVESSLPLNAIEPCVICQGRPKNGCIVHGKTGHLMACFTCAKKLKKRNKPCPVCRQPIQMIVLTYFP
Beta cell apopt = blocks beta cell apoptosis; INS-1E cytokine-induced death, ATP luminescence, 48 h; percent of positive-control rescue, neutral wells zero; protection from apoptosis, % (concentration not given with the values); 0.8% of 300,000 active; AID 435005;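 active = Every replicate reaches about 75%, or at least half do and their mean reaches it too, limit read from the data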;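 also: 0% = cytokine-treated negative control wells and 100% = positive control rescue; higher means more ATP so stronger rescue from cytokine killing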
The depositor's hits bear a star.

What do the screens show for `CCn1cc(C(=O)NCc2ccco2)c(=O)c2cc(S(=O)(=O)N3CC(C)CC(C)C3)ccc21` (centres undefined)?
T cruzi inh: 6; XBP1 UPR activ: -1; CSC inhib: 83*; CHOP UPR activ: -4; Mdm2-MdmX inh: 37; Beta cell apopt: 26

How did CCOCCCNC(=O)CN1CCN(S(=O)(=O)c2ccc3c(c2)CCC3)CC1 do in these assays?
XBP1 UPR activ: 2; CSC inhib: 1; CHOP UPR activ: 0; Mdm2-MdmX inh: -28; Beta cell apopt: -4

Results for Clc1ccc(-c2csc(Nc3cccnc3)n2)cc1 ?
T cruzi inh: 58*; XBP1 UPR activ: 5; CSC inhib: 6; CHOP UPR activ: 5; Mdm2-MdmX inh: -11; Beta cell apopt: -16

What do the screens show for `COC(=O)c1ccc(C2c3[nH]c4ccccc4c3C[C@H]3C(=O)N(C4CCN(Cc5ccccc5)CC4)CC(=O)N23)cc1` (some centres undefined)?
T cruzi inh: 42; XBP1 UPR activ: 2; CSC inhib: 3; CHOP UPR activ: 3; Mdm2-MdmX inh: 16; Beta cell apopt: 10

How did Cc1ccc(NC(=O)C(C)SCc2nc3sc(C)c(C)c3c(=O)[nH]2)nc1 (centres undefined) do in these assays?
T cruzi inh: -2; XBP1 UPR activ: 0; CSC inhib: 11; CHOP UPR activ: 0; Mdm2-MdmX inh: 0; Beta cell apopt: -8

How did Cc1ccc(/C=C/C(=O)c2ccccc(=O)c2O)cc1C do in these assays?
T cruzi inh: 59*; CSC inhib: 97*; Beta cell apopt: 23

What do the screens show for `CN(C)S(=O)(=O)c1cccc(NC(=S)N/N=C/c2cccc(O)c2)c1`?
T cruzi inh: -6; XBP1 UPR activ: 1; CSC inhib: -7; CHOP UPR activ: 1; Mdm2-MdmX inh: -48; Beta cell apopt: -7

Results for Cc1sc2nc(SCCN(C)C)n(-c3ccccc3)c(=O)c2c1-c1ccc(F)cc1 ?
T cruzi inh: 51; XBP1 UPR activ: 7; CSC inhib: 109*; CHOP UPR activ: 1; Mdm2-MdmX inh: 23; Beta cell apopt: -1

What do the screens show for `CC1CCCN(C(=O)NC2CC(=O)N(c3ccc4c(c3)OCCO4)C2)C1` (centres undefined)?
T cruzi inh: 2; XBP1 UPR activ: 0; CSC inhib: -1; CHOP UPR activ: 1; Mdm2-MdmX inh: -2

How did COc1ccc2nc(NC(=O)c3ccc([N+](=O)[O-])o3)sc2c1 do in these assays?
T cruzi inh: 41; XBP1 UPR activ: 5; CSC inhib: 75*; CHOP UPR activ: 14; Mdm2-MdmX inh: 0

Results for COc1ccc(C(=O)N(C)c2ccccc2C(=O)NCCc2ccccc2)cc1 ?
T cruzi inh: -49; XBP1 UPR activ: 1; CSC inhib: -12; CHOP UPR activ: 2; Mdm2-MdmX inh: 39; Beta cell apopt: 89*

How did O=C(NCC(c1cccs1)N1CCOCC1)c1cc([N+](=O)[O-])cc([N+](=O)[O-])c1 (centres undefined) do in these assays?
T cruzi inh: 73*; XBP1 UPR activ: 0; CSC inhib: 12; CHOP UPR activ: 2; Mdm2-MdmX inh: -11; Beta cell apopt: -3

Results for O=C(/C=C/c1ccccc1)c1cc(Br)ccc(=O)c1O ?
T cruzi inh: 48; XBP1 UPR activ: 1; CSC inhib: 93*; CHOP UPR activ: 0; Mdm2-MdmX inh: 41; Beta cell apopt: 17

What do the screens show for `Cc1ccc(NC(=O)CCCc2c[nH]c3ccccc23)nc1`?
T cruzi inh: 3; XBP1 UPR activ: -3; CSC inhib: 1; CHOP UPR activ: 0; Mdm2-MdmX inh: 10; Beta cell apopt: -6

What do the screens show for `CCN1CCN(c2ccc(S(=O)(=O)N3CCOCC3)cc2NC(=O)CCOc2ccccc2)CC1`?
T cruzi inh: 56*; XBP1 UPR activ: -5; CSC inhib: -4; CHOP UPR activ: 1; Mdm2-MdmX inh: 14; Beta cell apopt: -5

What do the screens show for `O=C(C[C@H]1C[C@H](C(=O)N2CCCCC2)[C@@]2(CCc3ccccc3)c3[nH]c4ccc(Cl)cc4c3CCN2C1=O)NCCc1ccccn1`?
XBP1 UPR activ: 10; CHOP UPR activ: 16; Mdm2-MdmX inh: 26

How did O=c1c2ccccc2nc(/C=C/c2ccc(Br)cc2)n1CCO do in these assays?
T cruzi inh: -13; XBP1 UPR activ: 2; CSC inhib: 78*; CHOP UPR activ: -1; Mdm2-MdmX inh: 29; Beta cell apopt: 1

What do the screens show for `CCCCSc1ccc(NC(=O)c2cccnc2)cc1`?
T cruzi inh: 10; XBP1 UPR activ: -1; CSC inhib: 0; CHOP UPR activ: 4; Mdm2-MdmX inh: -2; Beta cell apopt: 100*

How did Cc1ccccc1C(=O)N1CCN(c2ccc(NC(=O)c3cccnc3)cc2)CC1 do in these assays?
T cruzi inh: -6; XBP1 UPR activ: -3; CSC inhib: -3; CHOP UPR activ: -1; Mdm2-MdmX inh: 17; Beta cell apopt: 75*

What do the screens show for `COc1cccc(NC(=O)COc2coc(CN3CCc4ccccc4C3)cc2=O)c1`?
T cruzi inh: 1; XBP1 UPR activ: 1; CSC inhib: -10; CHOP UPR activ: 0; Mdm2-MdmX inh: -15

Results for CCOC(=O)c1cccc(NC(=O)c2c(NCc3ccccc3)[nH]c(=O)[nH]c2=O)c1 ?
T cruzi inh: -4; XBP1 UPR activ: 0; CSC inhib: 62; CHOP UPR activ: 0; Mdm2-MdmX inh: 36

Results for COc1ccc(C(=O)NCc2nnc(SCC(=O)NCCc3ccccc3)o2)cc1 ?
T cruzi inh: 0; XBP1 UPR activ: -3; CSC inhib: 8; CHOP UPR activ: 0; Mdm2-MdmX inh: 17; Beta cell apopt: -7

Results for COc1ccccc1CN1CCCC(CNC(=O)c2cccc3ccccc23)C1 (centres undefined) ?
T cruzi inh: 61*; XBP1 UPR activ: -4; CSC inhib: -10; CHOP UPR activ: -1; Mdm2-MdmX inh: 11; Beta cell apopt: -2

Results for COc1ccc(-c2cn(CCN)c(-c3ccncc3)n2)cc1 ?
XBP1 UPR activ: -3; CSC inhib: -3; CHOP UPR activ: 0; Mdm2-MdmX inh: 9; Beta cell apopt: -5

How did CN(C)C(=O)Cn1cc(S(=O)(=O)Cc2ccccc2)c2ccccc21 do in these assays?
T cruzi inh: -3; XBP1 UPR activ: -2; CSC inhib: -5; CHOP UPR activ: 6; Mdm2-MdmX inh: -13; Beta cell apopt: -9

Results for CCOC(=O)N1CCN(c2cc3[nH]c(=S)[nH]c3cc2F)CC1 ?
T cruzi inh: 1; XBP1 UPR activ: 0; CSC inhib: -13; CHOP UPR activ: 0; Mdm2-MdmX inh: 13; Beta cell apopt: 1

How did CC(=O)NS(=O)(=O)c1ccc(N=c2ssc3c2-c2cc(C)c(C)cc2NC3(C)C)cc1 do in these assays?
T cruzi inh: 7; XBP1 UPR activ: -2; CSC inhib: -4; CHOP UPR activ: 1; Mdm2-MdmX inh: 4; Beta cell apopt: 0
